The source made the active and inactive calls. No cut-off for these calls is given here.
What was measured:
Candida albicans [1] = assay: Downregulation of Translational elongation factor 1 expression in Candida albicans SC5314 at 40 uM after 24 hrs by MALDI-TOF MS; assay type: functional, organism-based
Summary of the method: (§1)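 Overnight YNB-glucose SC5314 culture, PBS-washed, adjusted to OD600 0.1 and treated 24 h with 40 or 200 μM farnesol (methanol in controls). Proteomes were compared with untreated cells by 2D SDS-PAGE and MALDI-TOF MS, searched against NCBI nonredundant database. Spots were counted as changed at ≥1.5-fold in three independent experiments.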

Candida albicans [2] = assay: Increase in MCA1 expression in Candida albicans SC5314 at 100 uM after 4 hrs by quantitative PCR analysis; assay type: functional, organism-based
Summary of the method: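 Log-phase SC5314 exposed 4 h to farnesol (methanol vehicle control). cDNA diluted 1:20 and run in SYBR green real-time PCR: 15 min 95°C, then 35 cycles of 95°C 1 min, 58°C 30 s, 72°C 30 s, with a melt curve check. MCA1 level was calculated by 2^−ΔΔCT against ACT1 and RPP2B reference genes.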

Candida albicans [3] = assay: Upregulation of Acetyl-CoA hydrolase/transferase expression in Candida albicans SC5314 at 200 uM after 24 hrs by MALDI-TOF MS; assay type: functional, organism-based; summary of the method: as §1
Candida albicans [4] = assay: Upregulation of Coproporphyrinogen III oxidase expression in Candida albicans SC5314 at 40 uM after 24 hrs by MALDI-TOF MS; assay type: functional, organism-based; summary of the method: as §1
Candida albicans [5] = assay: Antiproliferative activity against Candida albicans SC5314 assessed as cell killing after 24 hrs by MTS assay; assay type: functional
Summary of the method: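 SC5314 grown overnight in YNB (pH 7.0) with 50 mM glucose at 30°C, 120 rpm, washed in PBS. Suspensions at 1 × 10⁷ cells/ml exposed to farnesol at final 0, 10, 40, 100, 200, 300 μM for 24 h at 30°C with shaking, with methanol vehicle controls. MTS reagent added for 4 h at 37°C, A490 read, and % killed cells calculated.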

Candida albicans [6] = assay: Upregulation of Mitochondrial 2-enoyl thioester reductase expression in Candida albicans SC5314 at 200 uM after 24 hrs by MALDI-TOF MS; assay type: functional, organism-based
Summary of the method: (§2)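 SC5314 grown overnight at 30°C, 120 rpm, in yeast nitrogen base (pH 7.0) with 50 mM glucose. Cells were washed in PBS and adjusted to OD600 0.1, then treated 24 h with farnesol from a methanol dilution; controls received methanol. Proteomes of treated and untreated cells were compared by 2-D SDS-PAGE and MALDI-TOF MS, with ProFound searches of the NCBI nonredundant database. Spots changed at least 1.5-fold in three independent experiments were counted.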

Candida albicans [7] = assay: Upregulation of Phosphoglycerate mutase expression in Candida albicans SC5314 at 200 uM after 24 hrs by MALDI-TOF MS; assay type: functional, organism-based; summary of the method: as §2
Candida albicans [8] = assay: Downregulation of Glyceraldehyde-3-phosphate dehydrogenase expression in Candida albicans SC5314 at 200 uM after 24 hrs by MALDI-TOF MS; assay type: functional, organism-based; summary of the method: as §1
Candida albicans [9] = assay: Induction of apoptosis in Candida albicans SC5314 assessed as mitochondrial degradation at 200 uM after 3 hrs by Fluorescence analysis; assay type: functional
Summary of the method: (§3)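 Farnesol-exposed SC5314 (40, 100, 200 μM; methanol control, H2O2 positive control) stained with a MitoPT mitochondrial permeability transition dye per kit instructions. Cells imaged by confocal microscopy: red mitochondrial aggregates in healthy cells, dispersed green signal in apoptotic cells. Percentage of cells with degradation was recorded.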

Candida albicans [10] = assay: Induction of apoptosis in Candida albicans SC5314 assessed as mitochondrial degradation at 40 uM after 3 hrs by Fluorescence analysis; assay type: functional; summary of the method: as §3
Candida albicans [11] = assay: Upregulation of Aryl-alcohol dehydrogenase expression in Candida albicans SC5314 at 40 uM after 24 hrs by MALDI-TOF MS; assay type: functional, organism-based; summary of the method: as §1
Candida albicans [12] = assay: Upregulation of Glutathione reductase expression in Candida albicans SC5314 at 200 uM after 24 hrs by MALDI-TOF MS; assay type: functional, organism-based; summary of the method: as §1
Candida albicans [13] = assay: Upregulation of NADH-cytochrome b5 reductase expression in Candida albicans SC5314 at 200 uM after 24 hrs by MALDI-TOF MS; assay type: functional, organism-based; summary of the method: as §2
Candida albicans [14] = assay: Upregulation of Coproporphyrinogen III oxidase expression in Candida albicans SC5314 at 200 uM after 24 hrs by MALDI-TOF MS; assay type: functional, organism-based; summary of the method: as §1
Candida albicans [15] = assay: Upregulation of POR1 expression in Candida albicans SC5314 at 200 uM after 24 hrs by MALDI-TOF MS; assay type: functional, organism-based; summary of the method: as §2
Candida albicans [16] = assay: Upregulation of Alcohol dehydrogenase expression in Candida albicans SC5314 at 40 uM after 24 hrs by MALDI-TOF MS; assay type: functional, organism-based; summary of the method: as §1
Candida albicans [17] = assay: Upregulation of Aldose reductase expression in Candida albicans SC5314 at 200 uM after 24 hrs by MALDI-TOF MS; assay type: functional, organism-based; summary of the method: as §1
Candida albicans [18] = assay: Upregulation of Putative mitochondrial aconitate hydratase expression in Candida albicans SC5314 at 40 uM after 24 hrs by MALDI-TOF MS; assay type: functional, organism-based; summary of the method: as §2
Candida albicans [19] = assay: Induction of apoptosis in Candida albicans SC5314 at 40 uM after 24 hrs by TUNEL assay; assay type: functional
Summary of the method: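 After 24 h in farnesol (40, 100, 200 μM), cells were PBS-washed, fixed in 4% paraformaldehyde (pH 7.4) 1 h at 20°C, and permeabilized 2 min on ice. They were labeled with 9:1 label:enzyme TUNEL mix 1 h at 37°C in the dark and examined by fluorescence microscopy at 515–565 nm. Flow cytometry counted % positive of 30,000 gated cells, gates set by no-enzyme and DNase-treated controls.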

Candida albicans [20] = assay: Induction of apoptosis in Candida albicans SC5314 assessed as mitochondrial degradation at 100 uM after 3 hrs by Fluorescence analysis; assay type: functional; summary of the method: as §3
Candida albicans [21] = assay: Increase in MCA1 expression in Candida albicans SC5314 at 2.5 mM after 4 hrs by quantitative PCR analysis
Candida albicans [22] = assay: Downregulation of Enolase expression in Candida albicans SC5314 at 40 uM after 24 hrs by MALDI-TOF MS; assay type: functional, organism-based; summary of the method: as §1
Candida albicans [23] = assay: Induction of apoptosis in Candida albicans SC5314 assessed as activation of caspase activity at 200 uM after 3 hrs by Fluorescence analysis; assay type: functional
Summary of the method: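 Active caspases in farnesol-exposed cells (40, 100, 200 μM; methanol control, H2O2 positive control) were detected with a FLICA kit per manufacturer. Cells were examined by confocal microscopy, with green-fluorescing cells counted as caspase-positive and unstained cells as nonapoptotic. Percentage of positive cells was recorded.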

Candida albicans [24] = assay: Upregulation of Alanine/arginine aminopeptidase expression in Candida albicans SC5314 at 40 uM after 24 hrs by MALDI-TOF MS; assay type: functional, organism-based; summary of the method: as §1
Candida albicans [25] = assay: Upregulation of Heat shock protein 90 expression in Candida albicans SC5314 at 200 uM after 24 hrs by MALDI-TOF MS; assay type: functional, organism-based; summary of the method: as §1
Candida albicans [26] = assay: Downregulation of Phosphoglycerate mutase expression in Candida albicans SC5314 at 40 uM after 24 hrs by MALDI-TOF MS; assay type: functional, organism-based; summary of the method: as §1
Candida albicans [27] = assay: Upregulation of Pyruvate decarboxylase expression in Candida albicans SC5314 at 40 uM after 24 hrs by MALDI-TOF MS; assay type: functional, organism-based; summary of the method: as §2

CC(C)=CCC/C(C)=C/CC/C(C)=C/CO [FARNESOL]
Activity (Candida albicans [1]): Active | Activity (Candida albicans [2]): inactive | Activity (Candida albicans [3]): Active | Activity (Candida albicans [4]): Active | Activity (Candida albicans [5]): 60% | Activity (Candida albicans [6]): Active | Activity (Candida albicans [7]): Active | Activity (Candida albicans [8]): Active | Activity (Candida albicans [9]): 95% | Activity (Candida albicans [10]): 90% | Activity (Candida albicans [11]): Active | Activity (Candida albicans [12]): Active | Activity (Candida albicans [13]): Active | Activity (Candida albicans [14]): Active | Activity (Candida albicans [15]): Active | Activity (Candida albicans [16]): Active | Activity (Candida albicans [17]): Active | Activity (Candida albicans [18]): Active | Activity (Candida albicans [19]): 2% | Activity (Candida albicans [20]): 93% | Activity (Candida albicans [21]): Active | Activity (Candida albicans [22]): Active | Activity (Candida albicans [23]): 84% | Activity (Candida albicans [24]): Active | Activity (Candida albicans [25]): Active | Activity (Candida albicans [26]): Active | Activity (Candida albicans [27]): Active

Source: ChEMBL document CHEMBL1649480, “Farnesol-induced apoptosis in Candida albicans” (2009)
